# According to ChEMBL document CHEMBL5252538, “β-Lactam analogues of combretastatin A-4 prevent metabolic inactivation by glucuronidation in chemoresistant HT-29 colon cancer cells” (Eur J Med Chem, 2017):
# Active and inactive are the calls of the source. No cut-off for these calls is given here.
# Columns and labels:
# HT-29 [1] = assay: Induction of cell cycle arrest in human HT-29 cells assessed as accumulation of cells at G0/G1 phase at 1 uM incubated for 24 hrs by RAase A/PI staining based flow cytometry analysis (reference value: 57%); type: functional
# HT-29 [2] = assay: Induction of cell cycle arrest in human HT-29 cells assessed as accumulation of cells at G2/M phase at 1 uM incubated for 24 hrs by RAase A/PI staining based flow cytometry analysis (reference value: 16%); type: functional
# HT-29 [3] = assay: Induction of cell cycle arrest in human HT-29 cells assessed as accumulation of cells at G0/G1 phase at 1 uM incubated for 24 hrs in presence of 2,3-bis(amino((2aminophenyl)thio)methylene)succinonitrile by RAase A/PI staining based flow cytometry analysis (reference value: 57%); type: functional
# HT-29 [4] = assay: Induction of cell cycle arrest in human HT-29 cells assessed as accumulation of cells at G2/M phase at 1 uM incubated for 24 hrs in presence of 2,3-bis(amino((2-aminophenyl)thio)methylene)succinonitrile by RAase A/PI staining based flow cytometry analysis (reference value: 16%); type: functional
# MCF7 = assay: Antiproliferative activity against […] human MCF7 cells assessed as inhibition of cell growth incubated for 72 hrs by alamar blue assay; type: functional, cell-based; conditions: MCF7, 72 h
# In short: (§1)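 Cells seeded 24 h before treatment (HL-60 4 × 10⁴, MCF-7 5 × 10³ per well), then given medium, vehicle (1% ethanol v/v) or serial dilutions (eight concentrations) for 72 h. Alamar Blue (10% v/v) added for 3–5 h at 37 °C in the dark, fluorescence read at ex 530/em 590 nm. Viability expressed relative to vehicle (100%), IC50 from dose–response curves; three experiments in triplicate.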
# HL-60 = assay: Antiproliferative activity against […] human HL-60 cells assessed as inhibition of cell growth incubated for 72 hrs by alamar blue assay; type: functional, cell-based; conditions: HL-60, 72 h; in short: as §1
# HT-29 [5] = assay: Antiproliferative activity against combretastatin A-4 resistant human HT-29 cells assessed as inhibition of cell growth incubated for 72 hrs by SRB assay; type: functional, cell-based; conditions: HT-29, 72 h
# In short: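 HT-29 (DMEM Glutamax, 10% FBS) seeded at 1 × 10⁴ cells/well, treated after 24 h with vehicle (1% ethanol v/v) or serial dilutions (eight concentrations) for 72 h; viability measured by sulforhodamine B protocol. Percent viability relative to vehicle control, IC50 from dose–response curves; mean of three experiments in triplicate.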
# HT-29 [6] = assay: Induction of cell cycle arrest in human HT-29 cells assessed as accumulation of cells in G2/M phase at 1 uM incubated for 24 to 72 hrs by RNase/PI staining based flow cytometry analysis; type: functional; conditions: time 24-72 hrs
# HT-29 [7] = assay: Induction of cell cycle arrest in human HT-29 cells assessed as accumulation of cells in sub-G1 phase at 1 uM incubated for 72 hrs by RNase/PI staining based flow cytometry analysis (reference value: 6%); type: functional
# Tubulin (Homo sapiens) [8] = biological target: T1, Tubulin (Homo sapiens) (UniProt P68371+Q9H4B7+P0DPH7+P68366+Q13509+Q71U36+P04350+Q3ZCM7+P07437+P68363+Q9BQE3+Q6PEY2+Q13885+Q9BVA1+Q9BUF5); assay: Induction of microtubule disruption in human HT-29 cells assessed as effect on microtubule organization at 1 uM incubated for 16 hrs by immunofluorescence based confocal microscopic analysis; type: cell-based
# HT-29 [9] = assay: Induction of cell cycle arrest in human HT-29 cells assessed as accumulation of cells in sub-G1 phase at 0.5 uM incubated for 72 hrs by RNase/PI staining based flow cytometry analysis (reference value: 6%); type: functional
# In short: (§2)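 HT-29 treated with vehicle (0.1% ethanol v/v) or compound at 0.5 µM for 24, 48 and 72 h. Adherent plus detached cells collected, fixed overnight in ice-cold 70% ethanol at −20 °C, stained with PI (50 µg/mL) plus RNase A (50 µg/mL) 30 min at 37 °C. 10,000 cells analysed by flow cytometry at 488 nm; sub-G1, G0/G1, G2/M gated on DNA content; mean of three experiments.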
# HT-29 [10] = assay: Induction of cell cycle arrest in human HT-29 cells assessed as accumulation of cells at G2/M phase at 0.5 uM incubated for 72 hrs by RNase/PI staining based flow cytometry analysis relative to control; type: functional; in short: as §2
# HT-29 [11] = assay: Induction of cell cycle arrest in human HT-29 cells assessed as reduction in cells in G0 phase at 0.5 uM incubated for 72 hrs by RNase/PI staining based flow cytometry analysis; type: functional; in short: as §2
# HT-29 [12] = assay: Induction of cell cycle arrest in human HT-29 cells assessed as reduction in cells in S phase at 0.5 uM incubated for 72 hrs by RNase/PI staining based flow cytometry analysis; type: functional; in short: as §2
# Tubulin (Homo sapiens) [13] = biological target: T1, Tubulin (Homo sapiens); assay: Induction of microtubule disruption in human HT-29 cells assessed as complete loss of microtubule structure incubated for 16 hrs by immunofluorescence based confocal microscopic analysis; type: cell-based
# In short: (§3)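 Fixed in 4% paraformaldehyde, permeabilised in 0.5% Triton X-100, blocked in 5% BSA, stained with anti-α-tubulin-FITC (DM1A, 1:100, 2 h) and Alexa Fluor 488, DAPI counterstain; confocal imaging, three occasions.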
# Tubulin (Homo sapiens) [14] = biological target: T1, Tubulin (Homo sapiens); assay: Induction of microtubule disruption in human HT-29 cells assessed as appearance of multiple micronucleus incubated for 16 hrs by immunofluorescence based confocal microscopic analysis; type: cell-based; in short: as §3
Activity (Tubulin (Homo sapiens) [13]),SMILES,Activity (HT-29 [1]) [%],Activity (HT-29 [2]) [%],Activity (HT-29 [3]) [%],Activity (HT-29 [4]) [%],IC50 (MCF7) [nM],IC50 (HL-60) [nM],IC50 (HT-29 [5]) [nM],Activity (HT-29 [6]),Activity (HT-29 [7]) [%],Activity (Tubulin (Homo sapiens) [8]),Activity (HT-29 [9]) [%],Activity (HT-29 [10]) [%],Activity (HT-29 [11]),Activity (HT-29 [12]),Activity (Tubulin (Homo sapiens) [14])
,COc1ccc(C2C(c3ccccc3)C(=O)N2c2cc(OC)c(OC)c(OC)c2)cc1O (mixture of isomers),60,16,26,58,4,2,430,inactive,5,inactive,,,,,
Active,COc1ccc(C2C(c3ccccc3)C(=O)N2c2cc(OC)c(OC)c(OC)c2)cc1 (mixture of isomers),,,,,15,24,22,,,,19,50,Active,Active,Active
